# Measured values of several laboratories.
# Protocols differ between the studies behind these lines.
# Target: cAMP-dependent protein kinase catalytic subunit beta (PRKACB, Homo sapiens, UniProt P22694)
SMILES,effect on,method,concentration,remaining binding
CCCCN(CCCC)C(=O)CN1C[C@@H](c2cc(OC)c3c(c2)OCO3)[C@H](C(=O)O)[C@H]1CC(C)(C)CCC,cell-free assay,competition with immobilised ligand,1 µM,100%
CC1CCCN1c1nccc(-c2cnn3ncccc23)n1 (stereo not drawn),binding,competition with immobilised ligand,1 µM,89%
O=C(NCC1CCOCC1)c1n[nH]cc1NC(=O)c1c(F)cccc1F,binding,competition with immobilised ligand,1 µM,97%
CNC(=O)[C@@H]1CC[C@@H](n2c(-c3ccc4cnccc4c3)nc3ccc(C(=O)NCc4cccc(C(N)=O)c4)cc32)C1,binding,competition with immobilised ligand,1 µM,100%
C[C@@H]1CN(c2cc(-c3n[nH]c4ccc(OC5(C)CC5)cc34)ncn2)C[C@H](C)O1,cell-free assay,competition with immobilised ligand,0.1 µM,91%
O=C(NCCCN1CCOCC1)c1ccc(Nc2ncc(Cl)c(-c3ccc(Cl)s3)n2)cc1,binding,competition with immobilised ligand,1 µM,100%
Nc1ncc2c(n1)-c1c([nH]c3ccc(C#CC4CC4)cc13)CCCC2,binding,competition with immobilised ligand,1 µM,86%
Cc1nc(Cc2cccc(C(F)(F)F)c2)sc1-c1ccc(C(N)=O)nc1,cell-free assay,competition with immobilised ligand,1 µM,92%
C[C@H]1CCN(c2nccc(-c3cnn4ncccc34)n2)C1,binding,competition with immobilised ligand,1 µM,99%
O=C(c1ccc(Nc2nccc(-c3cc4ccccc4s3)n2)cc1)N1CCC(N2CCCC2)CC1,binding,competition with immobilised ligand,1 µM,100%
COc1cnc(Nc2cccc(S(N)(=O)=O)c2)nc1N1CCN(c2ccccc2)C(=O)C1,binding,competition with immobilised ligand,1 µM,99%
COc1ncc2cc3ccccc3nc2c1C#N,cell-free assay,competition with immobilised ligand,5 µM,97%
NS(=O)(=O)c1cc(NC(=O)Cc2ccccc2)ccc1Oc1cccc(Cl)c1,cell-free assay,competition with immobilised ligand,1 µM,100%
c1cnn2ncc(-c3ccnc(N4CCC45COC5)n3)c2c1,binding,competition with immobilised ligand,1 µM,92%
O=C(c1ccc(Nc2ncc(Cl)c(-c3ccc(Cl)s3)n2)cc1)N1CCC(N2CCCC2)CC1,binding,competition with immobilised ligand,1 µM,100%
CN(C)c1nccc(-c2cnn3ncccc23)n1,binding,competition with immobilised ligand,1 µM,76%
CS(=O)(=O)N1CCCC(NC(=O)[C@H](CCC2CCCCC2)NC(=O)c2ccc(CNc3ncnc4c3nnn4-c3ccccc3)cc2)C1 (stereo partly drawn),cell-free assay,competition with immobilised ligand,0.1 µM,92%
CN(C)c1nccc(-c2cnc3ncccn23)n1,binding,competition with immobilised ligand,1 µM,82%
C=CC(=O)N1CCC(C(=O)NCC(=O)N2CCN(c3nc(-c4cnc(N)nc4C(F)F)nc(N4CCOCC4)n3)CC2)CC1,binding,competition with immobilised ligand,1 µM,90%
O=C(O)[C@@H]1[C@@H](Cn2nnc3ccccc3c2=O)CC[C@H]1C(=O)c1ccc(OCCC2CCOCC2)cc1,cell-free assay,competition with immobilised ligand,1 µM,100%
CN(c1nccc(-c2cnn3ncccc23)n1)C1CC1,binding,,1 µM,99%
